# Experimental data as given in ChEMBL document CHEMBL3232958, “Antiproliferative and uncoupling effects of delocalized, lipophilic, cationic gallic acid derivatives on cancer cell lines. Validation in vivo in singenic mice” (J Med Chem, 2014).
# Active and inactive are the calls of the source. The calls are words filed in the database; no cut-off is given here.
# Tests used:
# [1] = Cytotoxicity against mouse TA3/Ha cells after 48 hrs by neutral red assay; assay type: functional, cell-based
# Summary of the method: (§1)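 Neutral red uptake after 48 h exposure at 37 °C, 5% CO2. Seeding: 1 × 10^5 cells/mL for TA3, TA3-MTX-R and CCRF-CEM; 4 × 10^4 cells/mL for MM3MG. Dye at 100 μg/mL for 2 h, then ethanol/acetic acid extraction and absorbance at 540 nm. IC50 from variable-slope sigmoidal dose–response fit; at least three independent experiments in triplicate, mean ± SEM.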
# [2] = Cytotoxicity against mouse multidrug-resistant TA3-MTX-R cells after 48 hrs by neutral red assay; assay type: functional, cell-based; summary of the method: as §1
# CCRF-CEM = assay: Cytotoxicity against human CCRF-CEM cells after 48 hrs by neutral red assay; assay type: functional, cell-based; summary of the method: as §1
# [3] = Cytotoxicity against mouse MM3MG cells after 48 hrs by neutral red assay; assay type: cell-based; summary of the method: as §1
# TA3-MTX-R [4] = assay: Induction of mitochondrial swelling in mouse TA3-MTX-R cell mitochondria at 0.15 mM by UV/vis spectrophotometer analysis in presence of N-acetylcysteine; assay type: functional
# TA3/Ha [5] = assay: Induction of apoptosis in mouse TA3/Ha cells assessed as caspase 3 activation at 0.5 uM after 24 hrs by Western blot analysis; assay type: functional, cell-based
# Summary of the method: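 Caspase 3 measured by Western blot. RIPA lysates, 50 μg protein run on 12% SDS–PAGE. Anti-caspase 3 (1:1000) and tubulin loading control (1:10000) overnight at 4 °C; HRP secondary for 2 h. ECL detection and densitometry.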
# [6] = Cell cycle arrest in mouse TA3/Ha cells assessed as accumulation at G0/G1 phase at 0.1 to 5 uM after 24 hrs; assay type: functional, cell-based
# TA3/Ha [7] = assay: Induction of apoptosis in mouse TA3/Ha cells assessed as early stage apoptotic cells at 0.5 uM after 24 to 48 hrs using annexin V/propidium iodide staining by flow cytometry; assay type: functional, cell-based
# Summary of the method: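 Annexin V-FITC/PI flow cytometry on 1 × 10^5 cells/mL treated for 24 and 48 h at 37 °C, 5% CO2. 5 min staining at room temperature; 5000 events recorded. Early apoptosis scored as annexin V+/PI−. Staurosporine 10 μM as positive control; at least three experiments, ANOVA with Bonferroni test.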
# TA3/Ha [8] = assay: Cytotoxicity against mouse TA3/Ha cells up to 24 hrs by lactate dehydrogenase assay; assay type: functional, cell-based
# Summary of the method: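 LDH release measured with a kit on 2 × 10^5 cells/mL incubated at 37 °C, 5% CO2, 90% humidity. Supernatant taken after centrifugation at 600g for 3 min, then 30 min with reaction mix at room temperature; absorbance read at 450 nm.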
# TA3/Ha [9] = assay: Antitumor activity against mouse TA3/Ha cells allografted in CAF1-Jax mouse syngenic model assessed as increase of host survival at 10 mg/kg, ip administered every 48 hrs of 30 days; assay type: functional, organism-based; design: dose 10 mg/kg
# TA3/Ha [10] = assay: Antitumor activity against mouse TA3/Ha cells allografted in CAF1-Jax mouse syngenic model assessed as inhibition of tumor growth at 10 mg/kg, ip administered every 48 hrs of 30 days; assay type: functional, organism-based; design: dose 10 mg/kg
# Summary of the method: (§2)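 Adult male CAF1-Jax mice; 1.0 × 10^6 TA3/Ha cells in 0.1 mL 0.9% NaCl injected subcutaneously into the back. 10 mg/kg given ip every 48 h for 30 days to groups of six mice; controls received vehicle. Tumor diameters measured three times weekly; volume = (max diameter)(min diameter)²/2. Two independent experiments.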
# Mus musculus = assay: Toxicity in mouse TA3/Ha cells allografted CAF1-Jax mouse syngenic model at 10 mg/kg, ip administered every 48 hrs of 30 days; assay type: organism-based; design: dose 10 mg/kg, route intraperitoneal; settings: in vivo; summary of the method: as §2
# TA3/Ha [11] = assay: Induction of NAD(P)H oxidation in mouse TA3/Ha cells assessed as reduction of NAD(P)H/NAD(P)+ ratio at 2.5 mg of protein/mL by spectrofluorometer analysis; assay type: functional, cell-based
# Summary of the method: (§3)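 NAD(P)H autofluorescence (ex 340, em 420 nm) at 25 °C with stirring. Medium: PBS pH 7.4, 2.5 mM glutamine, TA3 cells at 2.5 mg protein/mL. Rotenone (12 μM), FCCP (6 μM) or test cation added during the time course.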
# [12] = Ratio of IC50 for mouse MM3MG cells to IC50 for mouse TA3/Ha cells
# Summary of the method: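 Ratio of 48 h neutral red IC50 values. MM3MG seeded at 4 × 10^4 cells/mL, TA3 at 1 × 10^5 cells/mL. Each IC50 from a variable-slope sigmoidal fit of at least three independent experiments.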
# [13] = Uncoupling respiration effect in mouse TA3/Ha cells after 2 mins by polarographic analysis in presence of FCCP; assay type: functional
# Summary of the method: (§4)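 Polarographic respiration of digitonin-permeabilized cells (0.013 μg/mg protein; 2.5 mg protein/mL) in PBS pH 7.4 with 10 mM succinate and 1 μg/mL oligomycin. Cations added in 3 μL DMSO. Atractyloside 5 nmol/mg protein was added before succinate. FCCP added at the end: 0.15 μM for TA3, 0.25 μM for TA3-MTX-R. Slope and K0.5 taken from log–log linear regression; at least three experiments.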
# [14] = Uncoupling respiration effect in mouse TA3-MTX-R cells after 2 mins by polarographic analysis in presence of FCCP; assay type: functional; summary of the method: as §4
# [15] = Uncoupling respiration effect in mouse TA3/Ha cells after 2 mins by polarographic analysis in presence of atractyloside; assay type: functional; summary of the method: as §4
# [16] = Uncoupling respiration effect in mouse TA3-MTX-R cells after 2 mins by polarographic analysis in presence of atractyloside; assay type: functional; summary of the method: as §4
# TA3/Ha [17] = assay: Reduction of ATP level in mouse TA3/Ha cells at 1 to 20 uM after 2 hrs by CellTiter-Glo luminescent assay; assay type: functional, cell-based
# Summary of the method: (§5)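 CellTiter-Glo luminescence on 2 × 10^5 cells/mL incubated with cation for 2 h. Aliquot held 10 min at room temperature in the dark before reading; at least three experiments.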
# TA3/Ha [18] = assay: Reduction of ATP level in mouse TA3/Ha cells after 2 hrs by CellTiter-Glo luminescent assay; assay type: functional, cell-based; summary of the method: as §5
# [19] = Toxicity in mouse TA3/Ha cells assessed as cell membrane integrity after 24 hrs using propidium iodide by flow cytometry; assay type: cell-based; settings: 2 to 4 h, in the assay text read “after 2 to 4 hrs” for “after 24 hrs”
# Summary of the method: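 Membrane integrity by PI uptake on flow cytometry. Cells were seeded, grown for 24 h at 37 °C, 5% CO2, then given fresh medium with cation for 2 and 4 h before PI was added. Mean ± SEM of at least three experiments.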
# TA3/Ha [20] = assay: Induction of NAD(P)H oxidation in mouse TA3/Ha cells assessed as reduction of NAD(P)H/NAD(P)+ ratio by spectrofluorometer analysis; assay type: functional, cell-based; summary of the method: as §3
# TA3/Ha [21] = assay: Decrease of mitochondrial transmembrane potential in mouse TA3/Ha cell mitochondria at 0.5 uM after 5 mins by safranin staining; assay type: functional
# Summary of the method: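 Safranin (20 μM) absorbance change at 511–533 nm in isolated mitochondria (1.0 mg/mL) in sucrose/KCl/Hepes pH 7.4 buffer with EGTA and phosphate. Baseline 5 min, then 2 mM glutamate + 2 mM malate for 5 min, then cation added. Mean ± SD of at least three experiments.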
# TA3/Ha [22] = assay: Decrease of mitochondrial transmembrane potential in mouse TA3/Ha cell mitochondria at 0.5 uM after 5 mins by JC-1 staining; assay type: functional
# TA3/Ha [23] = assay: Decrease of mitochondrial transmembrane potential in mouse TA3/Ha cell mitochondria at 0.5 uM after 5 mins by JC-1 staining in presence of ADP; assay type: functional
# TA3/Ha [24] = assay: Induction of mitochondrial swelling in mouse TA3/Ha cell mitochondria at 0.05 to 0.20 mM by UV/vis spectrophotometer analysis; assay type: functional
# TA3-MTX-R [25] = assay: Induction of mitochondrial swelling in mouse TA3-MTX-R cell mitochondria at 0.05 to 0.20 mM by UV/vis spectrophotometer analysis; assay type: functional
# TA3/Ha [26] = assay: Induction of mitochondrial swelling in mouse TA3/Ha cell mitochondria at 0.15 mM by UV/vis spectrophotometer analysis in presence of cyclosporine-A; assay type: functional
# Summary of the method: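 Same swelling set-up with TA3/Ha mitochondria (0.5 mg/mL, KCl/Tris pH 7.4, glutamate/malate) at 0.15 mM cation, with increasing cyclosporine concentrations.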
# TA3/Ha [27] = assay: Induction of mitochondrial swelling in mouse TA3/Ha cell mitochondria at 0.15 mM by UV/vis spectrophotometer analysis in presence of N-ethylmaleimide; assay type: functional
# Summary of the method: (§6)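 Same swelling set-up with TA3/Ha mitochondria at 0.15 mM cation, in the presence of NEM, DTT or NAC. Mean ± SEM of at least three experiments, ANOVA with Bonferroni test.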
# TA3/Ha [28] = assay: Induction of mitochondrial swelling in mouse TA3/Ha cell mitochondria at 0.15 mM by UV/vis spectrophotometer analysis in presence of dithiothreitol; assay type: functional; summary of the method: as §6
# TA3/Ha [29] = assay: Induction of mitochondrial swelling in mouse TA3/Ha cell mitochondria at 0.15 mM by UV/vis spectrophotometer analysis in presence of N-acetylcysteine; assay type: functional; summary of the method: as §6
# TA3/Ha (Mus musculus) [30] = assay: Induction of mitochondrial swelling in mouse TA3/Ha cell mitochondria at 0.15 mM by UV/vis spectrophotometer analysis in presence of cyclosporine-A
# TA3/Ha (Mus musculus) [31] = assay: Induction of mitochondrial swelling in mouse TA3/Ha cell mitochondria at 0.15 mM by UV/vis spectrophotometer analysis in presence of dithiothreitol
# TA3/Ha (Mus musculus) [32] = assay: Induction of mitochondrial swelling in mouse TA3/Ha cell mitochondria at 0.15 mM by UV/vis spectrophotometer analysis in presence of N-ethylmaleimide
# TA3/Ha [33] = assay: Induction of NAD(P)H oxidation in mouse TA3/Ha cells assessed as reduction of NAD(P)H/NAD(P)+ ratio at 12 uM by spectrofluorometer analysis; assay type: functional, cell-based
# Summary of the method: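 Intact TA3 tumour cells, 2.5 mg protein/mL, in PBS pH 7.4 with 2.5 mM glutamine as substrate. Stirred and thermostatted at 25 °C. NAD(P)H autofluorescence (ex 340, em 420 nm) recorded as a time course by spectrofluorometer. Rotenone, FCCP or cation added during the trace.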
structure (smiles),measurement,setting,value
CCCCCCCCCCCCOC(=O)c1cc(O)c(O)c(O)c1 [DODECYL GALLATE],IC50,[1],7.06 µM
same,IC50,[2],3 µM
same,IC50,CCRF-CEM,15.5 µM
same,IC50,[3],30 µM
O=C(OCCCCCCCCCC[P+](c1ccccc1)(c1ccccc1)c1ccccc1)c1cc(O)c(O)c(O)c1.[Br-],Activity,TA3-MTX-R [4],Active
same,Activity,TA3/Ha [5],Active
same,Activity,[6],Active
same,Activity,TA3/Ha [7],Active
same,Activity,TA3/Ha [8],Active
same,Activity,TA3/Ha [9],Active
same,TGI,TA3/Ha [10],Active
same,Activity,Mus musculus,Non-toxic
same,Activity,TA3/Ha [11],Active
same,IC50,[1],0.4 µM
same,IC50,[2],0.38 µM
same,IC50,CCRF-CEM,1.65 µM
same,IC50,[3],7.1 µM
same,Ratio IC50,[12],17
same,K0.5,[13],1.21 µM
same,K0.5,[14],1.8 ×10⁻⁵ M
same,K0.5,[15],4.29 ×10⁻⁵ M
same,K0.5,[16],5.24 ×10⁻⁵ M
same,Activity,TA3/Ha [17],Active
same,Activity,TA3/Ha [18],Dose-dependent effect
same,Activity,[19],Non-toxic
same,Activity,TA3/Ha [20],Dose-dependent effect
same,Activity,TA3/Ha [21],Active
same,Activity,TA3/Ha [22],Active
same,Activity,TA3/Ha [23],Active
same,Activity,TA3/Ha [24],Active
same,Activity,TA3-MTX-R [25],Active
same,Activity,TA3/Ha [26],Active
same,Activity,TA3/Ha [27],inactive
same,Activity,TA3/Ha [28],inactive
same,Activity,TA3/Ha [29],inactive
same,Activity,TA3/Ha (Mus musculus) [30],Active
same,Activity,TA3/Ha (Mus musculus) [31],inactive
same,Activity,TA3/Ha (Mus musculus) [32],inactive
CCCCCCCCOC(=O)c1cc(O)c(O)c(O)c1 [OCTYL_GALLATE],IC50,[1],35.9 µM
same,IC50,[2],29.8 µM
same,IC50,CCRF-CEM,58.5 µM
same,IC50,[3],> 200 µM
C=C(C)[C@H]1Cc2c(ccc3c2O[C@@H]2COc4cc(OC)c(OC)cc4[C@@H]2C3=O)O1,Activity,TA3/Ha [33],Active
O=C(OCCCCCCCCCCC[P+](c1ccccc1)(c1ccccc1)c1ccccc1)c1cc(O)c(O)c(O)c1.[Br-],Activity,TA3/Ha [5],inactive
same,Activity,TA3/Ha [7],Active
same,Activity,TA3/Ha [8],Active
same,IC50,[1],6.4 µM
same,IC50,[2],3.7 µM
same,IC50,CCRF-CEM,19.8 µM
same,IC50,[3],14.3 µM
same,Activity,TA3/Ha [17],Active
same,Activity,TA3/Ha [18],Dose-dependent effect
same,Activity,[19],Non-toxic
